pIC50: −log10 of the molar value. Activity calls are given as the source filed them. The calls are words filed in the database; no cut-off is given here.

Experiment [1] deals with T1, Myeloperoxidase (Homo sapiens) (UniProt P05164).
T1 sequence (whole entry): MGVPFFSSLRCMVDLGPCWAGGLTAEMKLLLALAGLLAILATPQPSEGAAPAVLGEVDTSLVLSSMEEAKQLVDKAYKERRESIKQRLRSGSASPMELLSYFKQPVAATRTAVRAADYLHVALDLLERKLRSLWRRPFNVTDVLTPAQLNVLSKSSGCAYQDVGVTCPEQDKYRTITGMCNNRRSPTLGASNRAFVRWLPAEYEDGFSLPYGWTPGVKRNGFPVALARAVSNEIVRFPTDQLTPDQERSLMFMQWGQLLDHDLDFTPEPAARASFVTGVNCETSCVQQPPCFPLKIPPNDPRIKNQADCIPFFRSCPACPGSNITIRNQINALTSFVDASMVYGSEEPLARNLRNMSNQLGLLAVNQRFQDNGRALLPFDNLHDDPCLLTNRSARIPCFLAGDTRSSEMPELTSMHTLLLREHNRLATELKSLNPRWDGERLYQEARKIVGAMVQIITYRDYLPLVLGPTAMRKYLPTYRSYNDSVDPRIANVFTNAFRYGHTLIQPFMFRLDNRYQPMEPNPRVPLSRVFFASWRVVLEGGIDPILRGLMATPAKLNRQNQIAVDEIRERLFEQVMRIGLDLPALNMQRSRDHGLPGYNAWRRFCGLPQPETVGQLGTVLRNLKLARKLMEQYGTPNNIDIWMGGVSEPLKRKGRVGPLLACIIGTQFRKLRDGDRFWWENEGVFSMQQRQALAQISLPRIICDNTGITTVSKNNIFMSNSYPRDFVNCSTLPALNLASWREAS
Briefly: Inhibition of human MPO assessed as reduction in enzyme-mediated chlorination by measuring reduction in HOCl formation at 10 uM preincubated for 10 mins followed by H2O2/NaCl addition and measured at 30 secs time interval for 5 mins by APF dye based fluorescence assay relative to control. In short, it runs like this: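 HTS APF chlorination, 1536-well: 1.75 nM human MPO with 20 μM H2O2 final, compound 10 μM final, preincubated 10 min; APF reagent added, fluorescence 485/535 nm read every 30 s for 5 min; slope normalized to DMSO (0%) and no-MPO wells (100% inhibition).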

The nature of experiment [2]: Hypochlorus scavenging activity at 10 uM in presence of sodium hypochlorite after 15 mins by APF dye based fluorescence assay relative to control. In kind it is functional. In short, it runs like this:
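NaOCl-scavenger counterscreen in 1536-well format: 50 μM NaOCl in place of MPO with APF reagent, compound 10 μM final; fluorescence intensity read after 15 min incubation; ≥20% loss of fluorescence flagged as interference.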

For experiment [3], the target named is T2, Myeloperoxidase (Homo sapiens, UniProt P05164).
T2 sequence (P05164 whole entry): T1 sequence (whole entry)
Briefly: Inhibition of human MPO assessed as reduction in enzyme-mediated chlorination by measuring reduction in HOCl formation preincubated for 10 mins followed by H2O2/NaCl addition and measured at 30 secs time interval for 5 mins by APF dye based fluorescence assay.

Experiment [4] deals with T2, Myeloperoxidase. Briefly: Inhibition of human MPO assessed as reduction in enzyme-mediated chlorination by measuring reduction in HOCl formation in presence of H2O2/NaCl measured at 30 secs time interval for 5 mins by APF dye based fluorescence assay.
The target of experiment [5] is T2, Myeloperoxidase. In words: Inhibition of human MPO peroxidase activity in presence of H2O2 measured at 30 secs time interval for 5 mins by amplex red reagent based fluorescence assay.
In the next experiment the target is Lactoperoxidase (Homo sapiens, UniProt P22079). Briefly: Inhibition of recombinant human LPO isoform-1 (26 to 712 residues) expressed in baculovirus infected insect cells assessed as reduction in H2O2-catalyzed 3,5-iodo tyrosine formation using 3-iodotyrosine and potassium iodide preincubated for 10 mins followed by 3,5-iodo tyrosine/potassium iodide/H2O2 addition and measured after 15 mins. The method, boiled down:
(§1)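 LPO isoform 1 residues 26–712, baculovirus/T. ni expressed, purified by cation exchange, hydrophobic interaction and size exclusion; 2.0 nM in 100 mM KPi pH 7.4, 10 min rt preincubation with inhibitor; then 400 μM KI/240 μM 3-iodotyrosine mix and 20 μM H2O2 (added solutions); 3,5-iodotyrosine formation monitored.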

Experiment [6] has as its target T2, Myeloperoxidase. Briefly: Inhibition of MPO in human neutrophils assessed as reduction in PMA-stimulated HOCl production incubated for 3 mins and measured for 25 mins by luminol reagent based luminescence assay. The method, boiled down:
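Neutrophils from healthy donors isolated by dextran sedimentation then Ficoll-Paque, resuspended in HBSS; 1.106 cells/mL stimulated with 100 nM PMA; inhibitor 22 μM down to 1 nM (1:3, 10 doses) in 10% ethanol/50% PEG/40% water, 3 min at rt; luminol 100 μM final, read 25 min at 37 °C; rate taken from initial linear region.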

Experiment [7] concerns the target T1, Myeloperoxidase (Homo sapiens). In words: Substrate activity at human MPO assessed as reversion of enzyme to resting state at 40 uM in presence of H2O2 by stopped flow assay. The method, boiled down:
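Stopped-flow at 25 °C: syringe 1 with 2 μM MPO and 5 μM H2O2 in phosphate buffer, syringe 2 with inhibitor and 5 μM H2O2; equal volumes rapidly mixed, spectra acquired in PDA mode to follow several MPO species; representative of numerous replicates.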

The species entered for experiment [8] is Homo sapiens. Briefly: Selectivity ratio of IC50 for recombinant human C-terminal His6-tagged TPO (15 to 839 residues) expressed in baculovirus infected insect cells to IC50 for human MPO. In short, it runs like this:
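TPO residues 15–839 with C-terminal His6, baculovirus/T. ni expressed, purified by Ni affinity, anion exchange and size exclusion; 4.0 nM in 100 mM KPi pH 7.4, 10 min rt preincubation with inhibitor; then 400 μM KI/240 μM 3-iodotyrosine mix and 20 μM H2O2 (added solutions); 3,5-iodotyrosine formation monitored.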

Experiment [9] is filed under the species Homo sapiens. In words: Selectivity ratio of IC50 for recombinant human LPO isoform-1 (26 to 712 residues) expressed in baculovirus infected insect cells to IC50 for human MPO. The method, boiled down:
as §1

Sequence of Lactoperoxidase (P22079 whole entry, the tested form may be a part, canonical isoform): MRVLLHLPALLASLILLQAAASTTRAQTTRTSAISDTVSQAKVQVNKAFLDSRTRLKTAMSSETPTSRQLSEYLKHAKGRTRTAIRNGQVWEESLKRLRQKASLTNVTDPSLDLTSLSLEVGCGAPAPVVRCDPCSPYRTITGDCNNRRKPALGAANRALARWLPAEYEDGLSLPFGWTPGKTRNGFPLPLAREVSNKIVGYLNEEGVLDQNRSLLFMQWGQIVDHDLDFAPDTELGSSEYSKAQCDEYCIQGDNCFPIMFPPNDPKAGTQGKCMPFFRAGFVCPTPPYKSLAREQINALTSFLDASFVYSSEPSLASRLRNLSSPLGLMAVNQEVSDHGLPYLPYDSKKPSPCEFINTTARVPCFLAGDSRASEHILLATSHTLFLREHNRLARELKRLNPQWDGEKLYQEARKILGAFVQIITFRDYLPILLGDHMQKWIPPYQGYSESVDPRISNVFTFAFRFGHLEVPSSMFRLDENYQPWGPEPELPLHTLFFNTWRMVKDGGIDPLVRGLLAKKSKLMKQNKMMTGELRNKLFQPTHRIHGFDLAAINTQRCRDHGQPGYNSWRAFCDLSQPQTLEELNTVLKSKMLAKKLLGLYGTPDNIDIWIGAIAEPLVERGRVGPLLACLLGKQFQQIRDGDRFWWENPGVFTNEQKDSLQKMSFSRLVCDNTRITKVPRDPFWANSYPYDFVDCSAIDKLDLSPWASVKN

On to `Nc1ccc(Oc2cc(Cl)c(Cl)cc2Cl)cn1`, for which, in experiment [1], the inhibition stood at 30%. In addition, the Activity in experiment [2] is less than 20%. Besides, the pIC50 is 6.44 on Myeloperoxidase [3]; 6.49 on Myeloperoxidase [4]; 6.08 at Myeloperoxidase [5]; 4.89 on Lactoperoxidase; 5.77 on Myeloperoxidase [6]. In addition, in experiment [7], the result was Active. In addition, the Ratio IC50 in the experiment filed under Homo sapiens [8] and in the experiment filed under Homo sapiens [9] was more than 10 each time.

Regarding `Nc1nc(OCc2ccccc2)c2[nH]nnc2n1`, in experiment [1], the inhibition came out at 30%. In addition, the Activity in experiment [2] was less than 20%. In addition, the pIC50 at Myeloperoxidase [3] was 6.96; at Myeloperoxidase [4], 7.08; at Myeloperoxidase [5], 6.96; at Lactoperoxidase, less than 4.52; at Myeloperoxidase [6] it was 5.30. Moreover, the outcome in experiment [7] was inactive. Also, the Ratio IC50 in the experiment listed under Homo sapiens [8] and in the experiment listed under Homo sapiens [9] was more than 10 each time.

Broadly, the inhibition is the change of the read-out against control, counted positive when it falls. In general, pIC50 refers to −log10 of the IC50, conventionally taken in molar units.

Values taken from ChEMBL document CHEMBL4261550, “Triazolopyrimidines identified as reversible myeloperoxidase inhibitors” (Medchemcomm, 2017).
